Assay results published in ChEMBL document CHEMBL4014276, “Diphenylurea derivatives for combating methicillin- and vancomycin-resistant Staphylococcus aureus” (Eur J Med Chem, 2017).
Values after ≈ are worked out from the molar mass of the structure shown. Active and inactive are the calls of the source. The calls are words filed in the database; no cut-off is given here.

The molecules below were run on Staphylococcus aureus (assay: Antibacterial activity against methicillin-resistant Staphylococcus aureus USA300 NRS384 clinical isolate preincubated followed by bacterial subculturing for 2 weeks). Settings: not given.
Type: functional
For `C/C(=N\NC(=N)N)c1ccc(NC(=O)Nc2ccc(OC3CCCC3)cc2)cc1`, the Activity was “Active”.
In the case of `CCCCCCOc1ccc(NC(=O)Nc2ccc(/C(C)=N/NC(=N)N)cc2)cc1`, the Activity is reported as “Active”.
`CCC(CC)COc1ccc(NC(=O)Nc2ccc(/C(C)=N/NC(=N)N)cc2)cc1` was tested, and the Activity was “Active”.

The molecules below were run on Staphylococcus aureus (assay: Antibacterial activity against methicillin-resistant Staphylococcus aureus USA400 NRS123 clinical isolate after 20 hrs by broth microdilution method). Settings: USA400 NRS123, 20 h.
Type: functional
Method in brief: (§1)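 CLSI broth microdilution in cation-adjusted Mueller Hinton broth; compounds serially diluted, triplicate samples; 37 °C, 20 h. MIC read visually as lowest concentration with no visible growth; mean of triplicate determinations reported.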
With `CCCCCCOc1ccc(NC(=O)Nc2ccc(/C(C)=N/NC(=N)N)cc2)cc1` the MIC was 8 µg/mL (≈ 19.5 µM).

These molecules were tested on Staphylococcus aureus (assay: Antibacterial activity against methicillin-resistant Staphylococcus aureus USA300 NRS384 clinical isolate after 20 hrs by broth microdilution method). Settings: USA300 NRS384, 20 h.
Type: functional
Method in brief: as §1
In the case of `CCCCCCOc1ccc(NC(=O)Nc2ccc(/C(C)=N/NC(=N)N)cc2)cc1`, the MIC is reported as 8 µg/mL (≈ 19.5 µM).

The molecules below were run on Staphylococcus aureus (assay: Bactericidal activity against vancomycin-resistant Staphylococcus aureus VRSA4 after 18 hrs by broth microdilution method). Settings: VRSA4, 18 h.
Type: functional
Method in brief: (§2)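 From MIC wells without visible growth, 5 uL spotted onto Tryptic soy agar, incubated 37 °C for at least 18 h; MBC taken as lowest concentration giving 99.9% growth inhibition.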
`CCCCCCOc1ccc(NC(=O)Nc2ccc(/C(C)=N/NC(=N)N)cc2)cc1` showed an MBC of 8 µg/mL (≈ 19.5 µM).

The molecules below were run on Staphylococcus aureus (assay: Bactericidal activity against Staphylococcus aureus RN4220 NRS107 clinical isolate after 18 hrs by broth microdilution method). Settings: RN4220 NRS107, 18 h.
Type: functional
Method in brief: as §2
`CCCCCCOc1ccc(NC(=O)Nc2ccc(/C(C)=N/NC(=N)N)cc2)cc1` gave an MBC of 8 µg/mL (≈ 19.5 µM).

What follows are molecules tested on Staphylococcus aureus (assay: Bactericidal activity against methicillin-resistant Staphylococcus aureus USA100 NRS382 clinical isolate after 18 hrs by broth microdilution method). Settings: USA100 NRS382, 18 h.
Type: functional
Method in brief: as §2
`C/C(=N\NC(=N)N)c1ccc(NC(=O)Nc2ccc(OC3CCCC3)cc2)cc1` was tested, and the MBC was 64 µg/mL (≈ 162 µM).
With `CCCCCCOc1ccc(NC(=O)Nc2ccc(/C(C)=N/NC(=N)N)cc2)cc1` the MBC was 4 µg/mL (≈ 9.74 µM).

These molecules were tested on Staphylococcus aureus (assay: Bactericidal activity against vancomycin-resistant Staphylococcus aureus VRSA10 after 18 hrs by broth microdilution method). Settings: VRSA10, 18 h.
Type: functional
Method in brief: as §2
`CCCCCCOc1ccc(NC(=O)Nc2ccc(/C(C)=N/NC(=N)N)cc2)cc1` showed an MBC of 8 µg/mL (≈ 19.5 µM).

The molecules below were run on Staphylococcus aureus (assay: Antibacterial activity against methicillin-resistant Staphylococcus aureus USA200 NRS383 clinical isolate after 20 hrs by broth microdilution method). Settings: USA200 NRS383, 20 h.
Type: functional
Method in brief: as §1
In the case of `C/C(=N\NC(=N)N)c1ccc(NC(=O)Nc2ccc(OC3CCCC3)cc2)cc1`, the MIC is reported as 64 µg/mL (≈ 162 µM).
`CCCCCCOc1ccc(NC(=O)Nc2ccc(/C(C)=N/NC(=N)N)cc2)cc1` gave an MIC of 4 µg/mL (≈ 9.74 µM).

The molecules below were run on Staphylococcus aureus (assay: Antibacterial activity against methicillin-resistant Staphylococcus aureus USA100 NRS382 clinical isolate preincubated followed by bacterial subculturing for 2 weeks). Settings: not given.
Type: functional
`C/C(=N\NC(=N)N)c1ccc(NC(=O)Nc2ccc(OC3CCCC3)cc2)cc1` was tested, and the Activity was “Active”.
With `CCCCCCOc1ccc(NC(=O)Nc2ccc(/C(C)=N/NC(=N)N)cc2)cc1` the Activity was “Active”.
For `CCC(CC)COc1ccc(NC(=O)Nc2ccc(/C(C)=N/NC(=N)N)cc2)cc1`, the Activity was “Active”.

Each molecule was assayed on Staphylococcus aureus (assay: Antibacterial activity against vancomycin-resistant Staphylococcus aureus VRSA4 after 20 hrs by broth microdilution method). Settings: VRSA4, 20 h.
Type: functional
Method in brief: as §1
In the case of `CCCCCCOc1ccc(NC(=O)Nc2ccc(/C(C)=N/NC(=N)N)cc2)cc1`, the MIC is reported as 8 µg/mL (≈ 19.5 µM).

What follows are molecules tested on Staphylococcus aureus (assay: Antibacterial activity against Staphylococcus aureus RN4220 NRS107 clinical isolate after 20 hrs by broth microdilution method). Settings: RN4220 NRS107, 20 h.
Type: functional
Method in brief: as §1
For `CCCCCCOc1ccc(NC(=O)Nc2ccc(/C(C)=N/NC(=N)N)cc2)cc1`, the MIC was 8 µg/mL (≈ 19.5 µM).

The molecules below were run on Staphylococcus aureus (assay: Antibacterial activity against methicillin-resistant Staphylococcus aureus USA100 NRS382 clinical isolate after 20 hrs by broth microdilution method). Settings: USA100 NRS382, 20 h.
Type: functional
Method in brief: as §1
`C/C(=N\NC(=N)N)c1ccc(NC(=O)Nc2ccc(OC3CCCC3)cc2)cc1` showed an MIC of 64 µg/mL (≈ 162 µM).
`CCCCCCOc1ccc(NC(=O)Nc2ccc(/C(C)=N/NC(=N)N)cc2)cc1` showed an MIC of 4 µg/mL (≈ 9.74 µM).
For `CCC(CC)COc1ccc(NC(=O)Nc2ccc(/C(C)=N/NC(=N)N)cc2)cc1`, the MIC was 128 µg/mL (≈ 312 µM).

What follows are molecules tested on Staphylococcus aureus (assay: Bactericidal activity against methicillin-resistant Staphylococcus aureus USA200 NRS383 clinical isolate after 18 hrs by broth microdilution method). Settings: USA200 NRS383, 18 h.
Type: functional
Method in brief: as §2
Work on `C/C(=N\NC(=N)N)c1ccc(NC(=O)Nc2ccc(OC3CCCC3)cc2)cc1` yielded an MBC of 128 µg/mL (≈ 324 µM).
Molecule `CCCCCCOc1ccc(NC(=O)Nc2ccc(/C(C)=N/NC(=N)N)cc2)cc1` has an MBC of 8 µg/mL (≈ 19.5 µM).

The molecules below were run on Staphylococcus aureus (assay: Antibacterial activity against methicillin-resistant Staphylococcus aureus USA200 NRS383 clinical isolate preincubated followed by bacterial subculturing for 2 weeks). Settings: not given.
Type: functional
In the case of `C/C(=N\NC(=N)N)c1ccc(NC(=O)Nc2ccc(OC3CCCC3)cc2)cc1`, the Activity is reported as “Active”.
With `CCCCCCOc1ccc(NC(=O)Nc2ccc(/C(C)=N/NC(=N)N)cc2)cc1` the Activity was “Active”.
For `CCC(CC)COc1ccc(NC(=O)Nc2ccc(/C(C)=N/NC(=N)N)cc2)cc1`, the Activity was “Active”.

What follows are molecules tested on Staphylococcus aureus (assay: Bactericidal activity against methicillin-resistant Staphylococcus aureus USA300 NRS384 clinical isolate after 18 hrs by broth microdilution method). Settings: USA300 NRS384, 18 h.
Type: functional
Method in brief: as §2
For `CCCCCCOc1ccc(NC(=O)Nc2ccc(/C(C)=N/NC(=N)N)cc2)cc1`, the MBC was 16 µg/mL (≈ 39 µM).

These molecules were tested on Staphylococcus aureus (assay: Antibacterial activity against methicillin-resistant Staphylococcus aureus USA400 NRS123 clinical isolate preincubated followed by bacterial subculturing for 2 weeks). Settings: not given.
Type: functional
In the case of `C/C(=N\NC(=N)N)c1ccc(NC(=O)Nc2ccc(OC3CCCC3)cc2)cc1`, the Activity is reported as “Active”.
With `CCCCCCOc1ccc(NC(=O)Nc2ccc(/C(C)=N/NC(=N)N)cc2)cc1` the Activity was “Active”.
`CCC(CC)COc1ccc(NC(=O)Nc2ccc(/C(C)=N/NC(=N)N)cc2)cc1` was tested, and the Activity was “Active”.

The molecules below were run on Staphylococcus aureus (assay: Bactericidal activity against methicillin-resistant Staphylococcus aureus USA400 NRS123 clinical isolate after 18 hrs by broth microdilution method). Settings: USA400 NRS123, 18 h.
Type: functional
Method in brief: as §2
In the case of `CCCCCCOc1ccc(NC(=O)Nc2ccc(/C(C)=N/NC(=N)N)cc2)cc1`, the MBC is reported as 16 µg/mL (≈ 39 µM).

Each molecule was assayed on Staphylococcus aureus (assay: Antibacterial activity against vancomycin-resistant Staphylococcus aureus VRSA10 after 20 hrs by broth microdilution method). Settings: VRSA10, 20 h.
Type: functional
Method in brief: as §1
With `CCCCCCOc1ccc(NC(=O)Nc2ccc(/C(C)=N/NC(=N)N)cc2)cc1` the MIC was 8 µg/mL (≈ 19.5 µM).
